Rows were chosen to be rich in hits. Some 3.3% of all compounds tested hit in one or more screens of this group.
FGF22 binding: FGF22 (human) thermal shift binding. Q9HCT0. recombinant FGF22 thermal shift, SYPRO orange fluorescence; percent of sucrose octasulfate shift, DMSO zero. activity (Tm shift, normalised), % at 9.99 µM. 340,000 tested, 1.5% active. AID 651658;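 active = mean Tm shift, scaled 0 neutral to 100 positive control, at about 1.3% or above, every replicate too, limit read from the data; inconclusive = no clear call, values can overlap the other calls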
PglD DTNB: blocks C. jejuni PglD acetyltransferase activity; AID 602405; purified PglD enzyme, DTNB colorimetric CoA detection; 360,000 tested, 0.098% active; inhibition, % at 12.5 µM; in the data active = inhibition above about 16%, passing the limit was not always enough; inconclusive = no clear call, values can overlap the other calls
Xi reactivation: X-chromosome reactivation activator | XiGFP mouse fibroblasts, % GFP-positive cells imaging, 3 d; cells co-treated with 5-aza-dC sensitizer; scaled so ellipticine positive control = 100% | activation, % at 7.58 µM | 360,000 tested, 0.055% active;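 active = mean normalized replicate activation at least 10% and every replicate at or above 10%; inconclusive = only one of the two criteria met; inactive = mean below 10% and not all replicates reach 10%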
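Material: XiGFP fibroblasts, SV40-immortalized. Buffer or medium: DMEM plus 5-aza-dC sensitizer. Compound: single concentration per compound, delivered by pin transfer. Times: 3 days compound exposure. Controls: ellipticine 6 µM.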
Statin myotox sup: suppression of simvastatin myotoxicity | C2C12 myotubes + simvastatin, ATP luminescence, 48 h; scaled: DMSO 0, geranylgeraniol control 100 | rescue of ATP level, % at 7.49 µM | 330,000 tested, 0.78% active;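 active = mean ATP rescue above about 67%, or every replicate alone reaching that limit, limit read from the data, passing the limit was not always enough; inconclusive = no clear call, values can overlap the other calls; inactive = mean under the limit and some replicate under it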;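 note: myotubes were challenged with 10 µM simvastatin during compound exposure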
DENV2 CPE rescue: DENV2-induced cell death inhibition. AID 651640. 350,000 tested, 1.7% active. CPE inhibition, % at 9.99 µM. DENV2-infected cells, cytopathic effect rescue, plate reader; in the data active = CPE inhibition above about 20%, passing the limit was not always enough; inconclusive = no clear call, values can overlap the other calls; tested in BHK-21 cells
E-sel inducer: induces E-selectin expression in human endothelial cells. AID 686992. 260,000 tested, 0.37% active. activation, % at 7.58 µM. HUVEC E-selectin immunofluorescence imaging; normalized: neutral wells 0, TNF-alpha wells 100. P16581;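 active = mean E-selectin-positive cell signal at least 10% of the positive control, reached in at least 60% of replicates, without over 20% cell loss; inconclusive = no rule given, readout overlaps actives, possibly toxicity-flagged; inactive = the rest, including those meeting only one limit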
Target sequence (P16581 whole entry, looked up): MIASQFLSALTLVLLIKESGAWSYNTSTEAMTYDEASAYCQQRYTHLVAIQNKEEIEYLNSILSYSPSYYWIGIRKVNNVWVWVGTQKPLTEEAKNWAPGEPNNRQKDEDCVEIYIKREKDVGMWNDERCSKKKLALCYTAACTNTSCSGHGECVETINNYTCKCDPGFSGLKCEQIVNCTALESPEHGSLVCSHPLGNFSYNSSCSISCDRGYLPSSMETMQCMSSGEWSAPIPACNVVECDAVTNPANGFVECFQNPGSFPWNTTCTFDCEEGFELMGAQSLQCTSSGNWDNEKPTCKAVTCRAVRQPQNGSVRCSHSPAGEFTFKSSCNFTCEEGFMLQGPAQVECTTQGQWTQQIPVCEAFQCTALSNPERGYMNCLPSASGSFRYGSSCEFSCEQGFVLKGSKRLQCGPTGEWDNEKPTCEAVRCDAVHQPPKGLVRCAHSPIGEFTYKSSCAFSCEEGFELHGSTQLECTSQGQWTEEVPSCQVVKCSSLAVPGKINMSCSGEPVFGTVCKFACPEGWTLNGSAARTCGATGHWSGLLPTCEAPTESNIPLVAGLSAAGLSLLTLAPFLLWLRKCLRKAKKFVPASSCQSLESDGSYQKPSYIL
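material = human umbilical vein endothelial cells (HUVEC), E-selectin induction | quantity = 3,000 cells/well | medium = EGM-2 growth medium on 0.1% gelatin-coated wells | technique = immunofluorescence imaging | read-out basis = % PE-positive cells | control set = TNF-alpha positive control, DMSO neutral control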
Numbers stand for hits; 0 = inactive; ? = inconclusive; - = no result given; ! = not confirmed by another sample.

SMILES	FGF22 binding	PglD DTNB	Xi reactivation	Statin myotox sup	DENV2 CPE rescue	E-sel inducer
CCOC(=O)c1ccc(NC(=O)N2CCc3ccccc32)cc1	-	0	-	72.1	-	-
CCN1C(=O)S/C(=C/c2ccc(Oc3ccc([N+](=O)[O-])cn3)c(OC)c2)C1=O	43	-	0	-	0	-
Cc1ccccc1-n1c(SCC(=O)N2CCCCC2)nc(O)cc1=O	0	0	0	0	0	0
COc1ccc(COC[C@]23N=C4Sc5ccc([N+](=O)[O-])cc5C(=O)N4[C@H](c4ccccc4O2)[C@H]3CO[Si](C)(C)C(C)(C)C)cc1	0	-	-	-	0	-
O=C(NNC(=S)Nc1cccc(Cl)c1)c1ccccc1	0	0	0	0	0	0
NC(=O)CC(NC(=O)c1ccccc1)c1ccc(NCCc2cccc(F)c2)c([N+](=O)[O-])c1 (stereo not given)	0	0	0	0	39.1	0
C[C@@H]1CCCCO[C@@H](CN(C)C(=O)Nc2ccc(C(F)(F)F)cc2)[C@H](C)CN([C@@H](C)CO)C(=O)c2cc(NC(=O)c3ccncc3)ccc2O1	0	0	0	-	75.9	0
COc1cc(CN2CC3(CN(C)C3)c3c([nH]c4cc(OC)ccc34)[C@@H]2CO)cc(OC)c1	0	-	0	-	0	0
COc1ccc(CN(C)C[C@@H]2OCCCC[C@H](C)Oc3ccc(NS(=O)(=O)c4ccc(Cl)cc4)cc3C(=O)N([C@@H](C)CO)C[C@H]2C)cc1	0	0	0	-	31.0	-
Cc1c(CCC(=O)NCCCN2CCCC2=O)c(=O)oc2cc(O)ccc12	0	0	-	0	66.6	-
O=C(CN(c1ccc(F)cc1)S(=O)(=O)c1ccccc1)NCc1ccco1	-	0	-	103	-	-
COc1ccc(-c2ccc(C3[C@H]4CNC[C@@H]3N4C(=O)Nc3ccccc3F)cc2)cc1 (stereo not given in full)	-	-	0	-	25.9!	0
C[C@@H]1CCCCO[C@@H](CN(C)Cc2ccc(C(=O)O)cc2)[C@@H](C)CN([C@@H](C)CO)C(=O)c2cc(NC(=O)Cc3ccccc3)ccc2O1	0	0	0	-	0	0
COc1ccc(S(=O)(=O)N(C)C[C@@H]2Oc3ccc(NC(=O)CCC(F)(F)F)cc3CC(=O)N([C@H](C)CO)C[C@H]2C)cc1	0	0	0	0	0	0
O=C(COC(=O)c1nc(Cl)ccc1Cl)c1ccc(Cl)s1	44	-	0	-	0	-
CSc1ncc(C(=O)O)c(C)n1	0	0	0	0	0	0
Cc1cccc(NC(=O)CCc2nc3sc4c(c3c(=O)[nH]2)CCCC4)c1	0	-	0	-	0	-
COc1ccc(S(=O)(=O)N2C[C@H](O)COC[C@H]3O[C@H](CC(=O)NCCCN(C)C)CC[C@@H]32)cc1	0	0	0	0	20.6	0
COc1ccccc1-c1ccc([C@@H]2[C@@H](CO)N3CCCCN(Cc4ccncc4)C[C@H]23)cc1	0	0	0	0	26	0
Cc1ccc(S(=O)(=O)Nc2ccc3c(c2)C(=O)N([C@@H](C)CO)C[C@@H](C)[C@H](CN(C)C(=O)Nc2ccc(F)cc2)O3)cc1	0	0	0	0	0	0
C[C@H](CO)N1C[C@H](C)[C@H](CN(C)Cc2ccccc2)Oc2ccc(NS(=O)(=O)c3ccc(Cl)cc3)cc2CC1=O	0	0	0	0	28	0
CCCCn1c(N)c(N(CCC(C)C)C(=O)c2ccc3c(c2)OCO3)c(=O)[nH]c1=O	0	0	0	0	0	0
C[C@H]1CCCCO[C@@H](CN(C)C(=O)Nc2ccc3c(c2)OCO3)[C@@H](C)CN([C@@H](C)CO)C(=O)c2cc(NS(=O)(=O)c3ccc(F)cc3)ccc2O1	0	0	0	0	0	0
CC(=O)N/N=C(\C)CC(=O)Nc1ccc2c(c1)OCCO2	43	0	0	0	-	-
COc1ccc(S(=O)(=O)N(C)C[C@@H]2Oc3ccc(N(C)C)cc3CC(=O)N([C@H](C)CO)C[C@H]2C)cc1	0	0	0	0	30	0
SMILES	FGF22 binding	PglD DTNB	Xi reactivation	Statin myotox sup	DENV2 CPE rescue	E-sel inducer
CCOC(=O)C1CCCN(c2c(N3CCOCC3)c(=O)c2=O)C1 (stereo not given)	0	0	0	0	45.6	0
O=C(C[C@@H]1CC[C@@H]2NC[C@H](O)COC[C@H]2O1)Nc1ccccc1	0	0	0	0	0	0
O=C(Nc1cccc(-n2cnnn2)c1)C1CCCN(Cc2cccc(C(F)(F)F)c2)C1 (stereo not given)	0	0	0	0	0	0
O=C(C[C@H]1C/C=C\CC[C@H](Cc2ccc(F)cc2)C(=O)O[C@@H](c2ccccc2)CNC1=O)N[C@@H](CO)Cc1ccccc1	44	0	0	0	-	0
COc1ccc(C(=O)Nc2cnc(NC(=O)c3cccs3)cc2C)cc1	0	0	0	0	0	33
COC(=O)c1ccc2nc(NC(=O)C(C)(C)C)sc2c1	43	-	0	-	0	-
C=CCC[C@@H](Cc1ccc(F)cc1)C(=O)OCCNC(=O)[C@@H](CC=C)CC(=O)N[C@@H](CO)Cc1ccccc1	0	0	0	0	0	0
C[C@@H]1CN([C@H](C)CO)C(=O)Cc2cc(NC(=O)Cn3cnnn3)ccc2O[C@@H]1CN(C)Cc1ccc(C(=O)O)cc1	0	0	0	0	0	0
Cc1ccc([C@@H]2CC=C(C(=O)O)[C@H](c3ccc(C(C)(C)C)cc3)N2S(=O)(=O)c2ccc(C)cc2)cc1	0	0	0	0	?	0
COc1ccc(S(=O)(=O)Nc2ccc3c(c2)C(=O)N([C@@H](C)CO)C[C@H](C)[C@@H](CN(C)C(=O)CCC(F)(F)F)OCCCC[C@H](C)O3)cc1	0	0	0	-	?	0
COc1ccc(-c2cc(C)nc3c(-c4ccccc4)cnn23)cc1	42.9	-	0	-	0	0
N#C[C@@H]1[C@H](c2ccc(-c3cccc(F)c3)cc2)[C@@H](CO)N1C(=O)NC1CCCCC1	-	-	0	-	0	0
O=C(C[C@H]1C=C[C@H](NC(=O)Nc2cccc(F)c2)[C@H](CO)O1)NCC1CCCCC1	0	0	0	0	?	0
CC(NC(=O)C12CC3CC(CC(C3)C1)C2)C(=O)N/N=C/C1=C(N2CCOCC2)C(=C\c2ccccc2)/CC1 (stereo not given)	0	0	0	-	133	0
COc1ccc(-c2coc3cc(OC)cc(O)c3c2=O)cc1	-	0	-	-	-	-
CN(CC(=O)NCCc1ccc(S(N)(=O)=O)cc1)S(=O)(=O)/C=C/c1ccccc1	0	0	0	0	0	-
CCCC#Cc1ccc2c(c1)O[C@@H](CN(C)C(=O)c1ccccc1)[C@H](C)CN([C@@H](C)CO)S2(=O)=O	0	0	0	0	0	0
O=C(N/N=C/c1oc(O)c2ccccc12)c1ccccc1	43.5	0	0	0	0	-
COc1ccc(NC(=O)CCc2ccccc2)cc1S(=O)(=O)N1CCOCC1	0	0	0	0	0	0
C[C@H](CO)N1C[C@H](C)[C@@H](CN(C)C(=O)CN(C)C)Oc2ncc(-c3ccccc3F)cc2C1=O	0	0	0	0	0	0
CCCNC(=O)C[C@H]1C[C@H]2c3cc(NC(=O)Nc4ccccc4)ccc3O[C@H]2[C@H](CO)O1	0	0	0	0	0	0
COc1ccc(S(=O)(=O)N(C)C[C@@H]2Oc3ccc(NC(=O)CCCCCC(=O)Nc4ccccc4N)cc3C(=O)N([C@@H](C)CO)C[C@@H]2C)cc1	0	-	0	-	36	0

Screening data as filed in PubChem.
